Measurements taken from ChEMBL document CHEMBL5696442, “Discovery of type II inhibitors of TGFβ-activated kinase 1 (TAK1) and mitogen-activated protein kinase kinase kinase kinase 2 (MAP4K2)” (J Med Chem, 2015).
Calls of active or inactive are those of the source. No cut-off for these calls is given here.

Key:
MEF [1] = assay: Inhibition of IL-1 induced p38 MAPK phosphorylation level in TAK1 deficient mouse MEF cells incubated for 1 hr followed by IL-1 stimulation by Western blot analysis; type: functional, cell-based; settings: dose <= 500.0 nM
In short: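 WT and TAK1-null MEFs were grown in DMEM with 10% FBS and held in 0.1% FBS for 16 h. Compound was added 1 h before mouse IL-1α (5 ng/mL, 10 min). Cells were lysed in ice-cold buffer and extracts cleared at 16000g. Phospho-p38 was detected by Western blot.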

[2] = biological target: T1, Mitogen-activated protein kinase kinase kinase 7 (Homo sapiens) (UniProt O43318); assay: Inhibition of TAK1 Lys2 labeling site in human A-375 cells at 0.5 uM by KiNativ Profiling analysis relative to control; type: cell-based
T1 sequence (whole entry): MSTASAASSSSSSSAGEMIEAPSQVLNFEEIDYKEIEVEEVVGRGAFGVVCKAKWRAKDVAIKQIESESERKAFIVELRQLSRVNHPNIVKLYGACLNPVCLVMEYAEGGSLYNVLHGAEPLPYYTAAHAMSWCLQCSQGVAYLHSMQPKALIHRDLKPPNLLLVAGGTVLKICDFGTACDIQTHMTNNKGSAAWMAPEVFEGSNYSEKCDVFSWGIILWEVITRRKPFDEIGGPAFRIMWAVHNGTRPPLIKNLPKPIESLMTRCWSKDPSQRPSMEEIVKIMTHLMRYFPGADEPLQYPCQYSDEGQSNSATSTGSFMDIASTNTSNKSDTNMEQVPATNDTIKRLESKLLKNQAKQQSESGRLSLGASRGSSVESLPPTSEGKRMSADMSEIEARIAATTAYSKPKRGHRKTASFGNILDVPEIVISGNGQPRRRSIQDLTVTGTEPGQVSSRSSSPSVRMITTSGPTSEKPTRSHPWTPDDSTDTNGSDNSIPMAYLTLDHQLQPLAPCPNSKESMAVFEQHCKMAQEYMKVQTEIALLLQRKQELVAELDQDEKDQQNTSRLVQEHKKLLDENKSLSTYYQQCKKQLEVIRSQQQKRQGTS

[3] = biological target: T2, Mitogen-activated protein kinase kinase kinase kinase 2 (Homo sapiens) (UniProt Q12851); assay: Inhibition of MAP4K2 Lys1 labeling site in human A-375 cells at 0.5 uM by KiNativ Profiling analysis relative to control; type: cell-based
T2 sequence (whole entry): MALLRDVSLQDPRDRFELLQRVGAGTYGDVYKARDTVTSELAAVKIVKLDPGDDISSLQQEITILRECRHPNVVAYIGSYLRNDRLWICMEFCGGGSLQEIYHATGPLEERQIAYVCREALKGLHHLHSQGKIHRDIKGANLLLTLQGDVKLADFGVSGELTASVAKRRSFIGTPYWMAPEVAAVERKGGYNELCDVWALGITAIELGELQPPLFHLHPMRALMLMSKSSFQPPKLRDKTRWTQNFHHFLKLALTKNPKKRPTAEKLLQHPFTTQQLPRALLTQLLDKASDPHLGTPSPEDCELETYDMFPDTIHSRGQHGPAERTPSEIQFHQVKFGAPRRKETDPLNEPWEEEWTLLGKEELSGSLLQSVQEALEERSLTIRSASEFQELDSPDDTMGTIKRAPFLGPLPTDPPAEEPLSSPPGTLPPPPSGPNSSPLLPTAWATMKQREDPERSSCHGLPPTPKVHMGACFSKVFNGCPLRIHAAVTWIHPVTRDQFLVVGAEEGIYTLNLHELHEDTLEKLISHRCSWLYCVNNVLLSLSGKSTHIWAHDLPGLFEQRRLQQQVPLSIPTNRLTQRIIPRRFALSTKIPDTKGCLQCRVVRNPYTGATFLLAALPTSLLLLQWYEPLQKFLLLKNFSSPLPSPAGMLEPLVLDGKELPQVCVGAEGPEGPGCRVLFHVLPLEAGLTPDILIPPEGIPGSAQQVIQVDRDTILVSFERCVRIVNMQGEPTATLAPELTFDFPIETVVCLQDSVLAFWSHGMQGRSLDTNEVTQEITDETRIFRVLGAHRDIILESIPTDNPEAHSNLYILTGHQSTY

MEF [4] = assay: Inhibition of TGF-beta induced SMAD2 phosphorylation level in TAK1 deficient mouse MEF cells at upto 500 nM incubated for 1 hr followed by TGF-beta stimulation by Western blot analysis; type: functional, cell-based
In short: (§1)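 In serum-starved WT and TAK1–/– MEFs (0.1% FBS, 16 h), inhibitor was added 1 h before TGFβ (50 pM, 45 min). Cleared lysates were immunoblotted for phospho-SMAD2 and phospho-p38.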

[5] = biological target: T3, Mitogen-activated protein kinase kinase kinase kinase 2 (Homo sapiens, UniProt Q12851); assay: Inhibition of MAP4K2 (unknown origin) Lys1 labeling site by KiNativ Profiling analysis
T3 sequence (Q12851 whole entry): T2 sequence (whole entry)

MEF [6] = assay: Inhibition of TGF-beta induced p38 MAPK phosphorylation level in TAK1 deficient mouse MEF cells incubated for 1 hr followed by TGF-beta stimulation by Western blot analysis; type: functional, cell-based; settings: dose <= 500.0 nM; in short: as §1
[7] = biological target: T4, Mitogen-activated protein kinase kinase kinase 7 (Homo sapiens, UniProt O43318); assay: Inhibition of TAK1 (unknown origin) Lys2 labeling site by KiNativ Profiling analysis
T4 sequence (O43318 whole entry): T1 sequence (whole entry)

GEN2.2 = assay: Inhibition of CL097 induced p-105 phosphorylation level in human GEN2.2 cells at 1 uM preincubated with compound for 1 hr followed by CL097 stimulation and measured after 30 mins by Western blot analysis; type: functional, cell-based
In short: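 Gen2.2 cells were pretreated with compound at 1 μM for 1 h, then stimulated with CL097 for 30 min. Lysates were analysed by Western blot for phosphorylation of p105, p38 and JNK1/2.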

[8] = biological target: T5, Serine/threonine-protein kinase Chk1 (Homo sapiens) (UniProt O14757); assay: Inhibition of CHK1 Lys2 labeling site harbouring DIKPENLLLDER in human A-375 cells at 5 uM by KiNativ Profiling analysis relative to control; type: cell-based
T5 sequence (whole entry): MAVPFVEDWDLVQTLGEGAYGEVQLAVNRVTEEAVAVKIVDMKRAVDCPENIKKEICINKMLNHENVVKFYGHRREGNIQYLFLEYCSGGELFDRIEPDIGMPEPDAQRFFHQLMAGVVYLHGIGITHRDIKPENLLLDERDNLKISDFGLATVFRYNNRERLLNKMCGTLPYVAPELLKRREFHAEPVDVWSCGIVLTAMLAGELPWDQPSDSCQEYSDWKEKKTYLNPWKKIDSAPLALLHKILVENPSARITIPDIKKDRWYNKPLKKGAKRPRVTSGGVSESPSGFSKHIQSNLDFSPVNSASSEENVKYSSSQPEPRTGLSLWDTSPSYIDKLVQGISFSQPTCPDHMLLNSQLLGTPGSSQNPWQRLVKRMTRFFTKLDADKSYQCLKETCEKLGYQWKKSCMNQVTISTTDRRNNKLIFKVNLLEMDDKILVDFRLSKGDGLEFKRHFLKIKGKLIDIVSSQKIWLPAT
In short: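 Live A375 melanoma cells were treated with compound at 5 or 0.5 μM. The cells were then lysed, and the lysates were labeled with a lysine-reactive ATP or ADP-biotin acyl probe (KiNativ). Inhibition is the compound's protection of each kinase labeling-site peptide from probe labeling, relative to untreated control.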

Row | SMILES | inhibition (MEF [1]) | inhibition [2] [%] | inhibition [3] [%] | inhibition (MEF [4]) | IC50 [5] [nM] | inhibition (MEF [6]) | IC50 [7] [nM] | inhibition (GEN2.2) | inhibition [8] [%]
1 | CNc1cc(Oc2cc(C(=O)Nc3cc(N4CCN(C)CC4)cc(C(F)(F)F)c3)ccc2C)ncn1 | Dose-Dependent Effect | 7 | 85.3 | inactive | 37.2 | Dose-Dependent Effect | 2700 | – | –
2 | CCN1CCN(Cc2ccc(NC(=O)c3ccc(C)c(Oc4ccnc5[nH]ccc45)c3)cc2C(F)(F)F)CC1 | Dose-Dependent Effect | 97.1 | > 99.5 | Active | – | Dose-Dependent Effect | 149 | Active | 40.1
3 | CNc1cc(Oc2cc(C(=O)Nc3cc(-n4cnc(C)c4)cc(C(F)(F)F)c3)ccc2C)ncn1 | Dose-Dependent Effect | 29.3 | 79.7 | inactive | 129 | Dose-Dependent Effect | > 1110 | inactive | –
4 | CCN1CCN(Cc2ccc(NC(=O)c3ccc(C)c(/C=C/c4cnc5[nH]ccc5c4OC)c3)cc2C(F)(F)F)CC1 | – | – | – | – | 98 | – | 41 | – | -4.8
